From ChEMBL document CHEMBL1137655, “Isoxyl activation is required for bacteriostatic activity against Mycobacterium tuberculosis” (2007)
Active and inactive are the calls of the source. No cut-off for these calls is given here.

Assays:
Type in all cases: functional, organism-based
Conditions in all cases: Mycobacterium bovis BCG str. Pasteur 1173P2
[1] = system: Mycobacterium tuberculosis variant bovis; assay: Inhibition of mycolic acid synthesis in Mycobacterium bovis BCG Pasteur 1173P2 sonicates assessed as inhibition of alphamycolates production by autoradiography
Procedure, shortened: (§1)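 BCG sonicate (3 mg protein) with 1 μCi [1,2-14C]acetate, ISO 0, 2 or 5 μg/ml final, ±purified EthA (up to 10 μg), 25 mM Tris-HCl pH 7.5; 10 min ice, 2 h 37°C; mycolic acid methyl esters by TLC (hexane:ethyl acetate 95:5) and autoradiography.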

[2] = system: Mycobacterium tuberculosis variant bovis; assay: Inhibition of mycolic acid synthesis in Mycobacterium bovis BCG Pasteur 1173P2 sonicates assessed as inhibition of ketomycolates production by autoradiography; procedure, shortened: as §1
[3] = system: Mycobacterium tuberculosis variant bovis; assay: Inhibition of mycolic acid synthesis in Mycobacterium bovis BCG Pasteur 1173P2 sonicates assessed as inhibition of alphamycolates production using partially purified EthA as cofactor by autoradiography; procedure, shortened: as §1
[4] = system: Mycobacterium tuberculosis variant bovis; assay: Inhibition of mycolic acid synthesis in Mycobacterium bovis BCG Pasteur 1173P2 sonicates assessed as inhibition of ketomycolates production using partially purified EthA as cofactor by autoradiography; procedure, shortened: as §1

In the case of `CC(C)CCOc1ccc(NC(=S)Nc2ccc(OCCC(C)C)cc2)cc1` [TIOCARLIDE], the Activity [1] is reported as “Active”, the Activity [2] is reported as “Active” and the Activity [3] is reported as “inactive”. The Activity [4] was “inactive”.
